SKKanGAS inh: S. pyogenes SKKanGAS growth inhibitors in kanamycin, primary screen, streptokinase expression inhibitor project, SKKanGAS strain, BacTiter-Glo luminescence. 6 h. inhibition, % at 7.5 µM. 300,000 tested, 1.3% active;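 active means mean replicate score, as percent of positive control median, at least 50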;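 further: strain carries kanamycin resistance gene driven by streptokinase promoter and grows in 40 µg/ml kanamycin; loss of luminescence reflects streptokinase promoter inhibition or plain growth inhibition; 0% = median of DMSO wells and 100% = positive control at its reference dose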
Beta apoptosis: inhibitors of cytokine-induced beta cell apoptosis, primary screen, luminescence; INS-1E cytokine-induced death, ATP luminescence, 48 h; percent of positive-control rescue, neutral wells zero; protection from apoptosis, % (no concentration beside the values); 300,000 tested, 0.8% active;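 active means Every replicate reaches about 75%, or at least half do and their mean reaches it too, limit read from the data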;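 further: 0% = cytokine-treated negative control wells and 100% = positive control rescue; higher means more ATP so stronger rescue from cytokine killing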
PfHsp90 set2: growth inhibition of PfHsp90-expressing yeast, primary screen, antimalarial PfHsp90 inhibitor project, S. cerevisiae, BacTiter-Glo luminescence, single point, set 2. BacTiter-Glo ATP, 48 h; yeast lacking PDR1 and PDR3 efflux regulators. inhibition, % at 9.4 µM. 310,000 tested, 0.32% active. AID 504621, 2011;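 active means every replicate shows inhibition above about 80%, whatever the replicate mean, limit read from the data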;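 further: 0% = DMSO neutral controls and 100% = 20 µM radicicol positive controls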
CSC inhib: cancer stem cell viability inhibitors, primary screen, luminescence; cancer stem cell-like cells viability; inhibition, % at 7.5 µM; 300,000 tested, 1.1% active; AID 2717, 2010; in the data active means inhibition above about 75%; tested in HMLE shEcad cells
T cruzi inh: inhibitors of intracellular T. cruzi growth, primary screen, luminescence, NIH3T3 host cells. T. cruzi beta-gal in NIH3T3, 90 h. inhibition, % (no concentration beside the values). 300,000 tested, 1.4% active. AID 1885, 2009;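 active means mean inhibition across valid replicates above about 55%, limit read from the data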;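 further: signal also drops with host cell toxicity which is not excluded here; 0% = plate median of DMSO wells and 100% = zero luminescence signal; higher percent means less beta-gal luminescence so fewer parasites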
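assay system = mouse NIH/3T3 fibroblasts infected with β-gal-expressing T. cruzi Tulahuen C4 | input = 5,000 NIH/3T3 host cells per well | buffer or medium = DMEM plus 2% FBS | timing = 3 h host attachment, then at least 90 h co-culture | measured by = GalScreen luminescence, 60 min | evaluation = luminescence reflecting intracellular parasite burden, expressed as percent inhibition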
HIF act: HIF pathway transcriptional activators, primary screen, cell-based, U2OS HRE-luciferase, luminescence; 300,000 tested, 0.32% active; AID 1910, 2009; U2OS HRE-luciferase reporter; normalized: DMSO 0%, desferrioxamine 100%; activation, % at 7.5 µM (by protocol);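 active means mean activation of at least 10% of the iron chelator positive control signal, with at least half of replicates also reaching 10%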
* marks the source's active call; other numbers are inactive results. The list is not random: actives were taken first. Their share in the collection is about 3.6%.

How did CNC(=O)Nc1cc(C(F)(F)F)cc(C(F)(F)F)c1 do in these assays?
SKKanGAS inh: -14.2; Beta apoptosis: 5.6; PfHsp90 set2: 10.8; CSC inhib: 6.5; T cruzi inh: 15.7; HIF act: 0.3

How did CCc1cc(=O)[nH]c(-n2[nH]c(-c3ccccc3)cc2=O)n1 do in these assays?
SKKanGAS inh: 21.5; Beta apoptosis: -3.4; PfHsp90 set2: -35.0; T cruzi inh: -12.2; HIF act: 0.1

Results for Cc1ccc(NC(=O)/C=C/c2ccc([N+](=O)[O-])s2)cc1 ?
SKKanGAS inh: 4.0; Beta apoptosis: 4.1; PfHsp90 set2: -54.7; CSC inhib: 10.3; T cruzi inh: 30.5; HIF act: 1.5

How did COc1ccc(C(=O)NCCNC(=O)c2cnccn2)cc1OC do in these assays?
SKKanGAS inh: -3.3; Beta apoptosis: 0.7; PfHsp90 set2: -21.9; T cruzi inh: -8.6; HIF act: 0.0

What do the screens show for `C/C(=N\NC(=O)c1ccc(C)cc1)c1c(C)[nH]n(-c2ccccc2)c1=O`?
SKKanGAS inh: 55.5*; Beta apoptosis: 91.4*; PfHsp90 set2: 4.0; CSC inhib: 36.3; T cruzi inh: 51.2; HIF act: 1.1

Results for Cc1ccc(-n2nnnc2C(Cl)c2nnnn2-c2ccc(C)cc2)cc1 ?
SKKanGAS inh: -13.5; PfHsp90 set2: 109.7*; T cruzi inh: 55.0*; HIF act: 0.0

How did CSc1c(SCc2ccccc2)cnn(-c2ccccc2)c1=O do in these assays?
SKKanGAS inh: 6.6; Beta apoptosis: -3.7; PfHsp90 set2: -14.9; CSC inhib: 79.1*; T cruzi inh: -6.1; HIF act: -0.1

Results for CCCCOc1ccc(C(=O)Oc2ccc(C)nc2)cc1 ?
SKKanGAS inh: 11.6; Beta apoptosis: -3.8; PfHsp90 set2: -17.3; T cruzi inh: -16.1; HIF act: 1.5

How did CCOC(=O)/C(C#N)=C1/C=C(C)NC(c2ccccc2O)=N1 do in these assays?
SKKanGAS inh: 9.9; Beta apoptosis: 26.8; PfHsp90 set2: 14.4; CSC inhib: 33.4; T cruzi inh: -20.8; HIF act: -0.3

How did Oc1ccc(/C=N/Nc2ccc3ccccc3c2)c(O)c1 do in these assays?
SKKanGAS inh: 51.9*; Beta apoptosis: 3.6; PfHsp90 set2: -2.7; CSC inhib: 5.5; T cruzi inh: 3.8; HIF act: 0.9

What do the screens show for `Cc1ccc2nc(N/N=C\c3ccc([N+](=O)[O-])o3)nc(-c3ccccc3)c2c1`?
SKKanGAS inh: 99.8*; PfHsp90 set2: -107.2; CSC inhib: 52.9; T cruzi inh: 79.9*; HIF act: -0.5

How did CS(=O)(=O)N(CCCC(=O)N1CCCCCC1)c1cccc(Cl)c1 do in these assays?
SKKanGAS inh: 2.7; Beta apoptosis: 0.2; PfHsp90 set2: -3.7; CSC inhib: -8.0; T cruzi inh: -0.4; HIF act: 0.2

Results for Cn1c(=O)c2c(nc(NN=C3CCCC3)n2C)n(C)c1=O ?
SKKanGAS inh: -1.9; Beta apoptosis: 12.1; PfHsp90 set2: 7.9; CSC inhib: -12.3; T cruzi inh: -1.8; HIF act: -0.3

Results for C=C(C)COc1ccc(-c2ncncc2-c2ccccc2OC)c(O)c1 ?
SKKanGAS inh: 7.7; Beta apoptosis: -4.0; PfHsp90 set2: 1.4; CSC inhib: 18.2; T cruzi inh: 66.0*; HIF act: 1.5

How did CNC(=O)c1c(NC(=O)c2ccco2)sc(C)c1C do in these assays?
SKKanGAS inh: 10.5; Beta apoptosis: -1.9; CSC inhib: 9.3; T cruzi inh: -2.0; HIF act: -0.1

Results for COc1cccc(-c2cc(C(=O)N3CCN(C(c4ccccc4)c4ccccc4)CC3)no2)c1 ?
SKKanGAS inh: -15.8; Beta apoptosis: 39.8; PfHsp90 set2: -20.0; CSC inhib: 53.7; T cruzi inh: 68.3*; HIF act: -0.4

Results for CC(=NNC(=S)N1CCC1)c1ccccn1 ?
PfHsp90 set2: 107.2*

How did CC(=O)N1CCC2(CC1)C/C(=N\NC(=S)Nc1ccc(C)cc1)c1cc(O)ccc1O2 do in these assays?
SKKanGAS inh: 9.1; Beta apoptosis: 5.8; PfHsp90 set2: -0.6; CSC inhib: 16.7; T cruzi inh: 7.4; HIF act: -0.9

What do the screens show for `Cc1ccc(C(=O)COc2nc(C)nc3ccccc23)cc1`?
SKKanGAS inh: 1.5; Beta apoptosis: 0.2; PfHsp90 set2: -9.2; T cruzi inh: -9.0; HIF act: -0.4

How did O=C(NC1CCCC1)c1cc(COc2ccc3ncccc3c2)on1 do in these assays?
SKKanGAS inh: -11.4; Beta apoptosis: 104.3*; PfHsp90 set2: -9.5; CSC inhib: 4.7; T cruzi inh: 9.1; HIF act: 0.6

How did CCCOc1ccc(C(=O)NCC(C)(C)N2CCOCC2)cc1 do in these assays?
SKKanGAS inh: -3.3; Beta apoptosis: 1.0; PfHsp90 set2: -14.4; CSC inhib: 3.3; T cruzi inh: 4.6; HIF act: 1.2

What do the screens show for `COc1cc(CNC2CCCC2)cc(Cl)c1OCc1ccccc1Cl`?
SKKanGAS inh: -1.5; Beta apoptosis: inconclusive; PfHsp90 set2: 18.2; CSC inhib: 80.4*; T cruzi inh: 77.5*; HIF act: -0.4

How did Cc1nn2c(NCCCn3ccnc3)cc(C(C)C)nc2c1-c1ccccc1 do in these assays?
SKKanGAS inh: 14.8; Beta apoptosis: 8.4; PfHsp90 set2: 35.0; CSC inhib: 22.5; T cruzi inh: 52.6; HIF act: -1.0

Results for Cn1cnc(Sc2ncnc3nc[nH]c23)c1[N+](=O)[O-] ?
SKKanGAS inh: -0.6; Beta apoptosis: -2.8; PfHsp90 set2: 2.7; CSC inhib: 83.6*; T cruzi inh: 28.6; HIF act: 1.3

Results for CC(C)Cc1ccc(CN2CCCC(NC(=O)CSc3nncn3C)C2)cc1 (stereo not drawn) ?
SKKanGAS inh: -1.5; Beta apoptosis: 2.3; CSC inhib: 6.5; T cruzi inh: 55.0*; HIF act: -0.2

Results for COc1ccccc1/C=N/NC(=O)c1ccccc1Cl ?
SKKanGAS inh: 0.6; Beta apoptosis: -7.4; PfHsp90 set2: -8.5; CSC inhib: -4.6; T cruzi inh: -3.8; HIF act: 0.6

Results for CNC(=O)c1c(NC(=O)C2=COCCO2)sc(C)c1C ?
SKKanGAS inh: 7.5; Beta apoptosis: -4.4; PfHsp90 set2: 7.9; CSC inhib: 7.6; T cruzi inh: -5.7; HIF act: 0.1

High-throughput results from PubChem BioAssay.
